Laboratory results reported in ChEMBL document CHEMBL1157796, “Coumarins from Galipea panamensis and Their Activity against Leishmania panamensis” (J Nat Prod, 2010).
In brackets after ≈: the same amount, converted by molar mass.

Tests used:
Leishmania panamensis = assay: Antimicrobial activity against Leishmania panamensis M/HOM//87/UA140 transfected with p6.5-egfp after 72 hrs by MTT assay; format: functional, organism-based; conditions: M/HOM//87/UA140, 72 h
Method in brief: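 Axenic amastigotes of L. panamensis M/HOM//87/UA140 epirGFP strain (1 × 10^6 parasites/mL) incubated at 32 °C in Schneider's Drosophila medium pH 5.2 with 20% heat-inactivated FCS. Six concentrations, 3.1-100 µg/mL, from DMSO solutions, 72 h. MTT then added for 4 h, stopped with 2-propanol/SDS, OD 570 nm. DMSO-treated and untreated parasites as controls, amphotericin B as reference. Two independent experiments in triplicate, EC50 by Probit analysis.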

[1] = Cytotoxicity against human U937 cells; format: cell-based, U-937
[2] = Selectivity index, ratio of CC50 for human U937 cells to EC50 for Leishmania panamensis M/HOM//87/UA140; format: toxicity, cell-based, U-937; conditions: read-out: Selectivity Index

Row | Compound | EC50 (Leishmania panamensis) [µg/mL] | CC50 [1] [µg/mL] | selectivity ratio [2]
1 | COc1ccc2ccc(=O)oc2c1-c1cocc1C | 10 (≈ 39 µM) | 33 (≈ 129 µM) | 3
2 | C=C(C)[C@H]1O[C@@H]1c1c(OC[C@H]2OC2(C)C)ccc2ccc(=O)oc12 (relative stereo) | 10 (≈ 30.5 µM) | 9.7 (≈ 29.5 µM) | 1
3 | COc1ccc2ccc(=O)oc2c1C(C=O)=C(C)C [MURRALONGIN] | > 100 | 121 (≈ 470 µM) | 
4 | C=C(C)[C@H]1O[C@@H]1c1c(OC)ccc2ccc(=O)oc12 [PHEBALOSIN] |  | 20.7 (≈ 80.1 µM) | 1.5
